# An excerpt weighted towards active compounds, which were near 12% of everything screened.
# WT yeast gro inh: growth inhibition of WT strain, primary screen, mitochondrial fusion inhibitor project, WT and mutant strains, chemical genetic; mitochondrial fusion phenotypic screen; inhibition, % at 10 µM; hit rate 2.1% among 190,000; AID 1362, 2008; in the data active means inhibition above about 58%; tested in S. cerevisiae
# Diaphorase inh: diaphorase inhibitors and chemical oxidizers, primary screen, counter-screen for diaphorase-coupled primary assays, biochemical, uHTS, resorufin fluorescence | diaphorase resazurin-to-resorufin fluorescence, NADH, 16 min; bacterial (C. kluyveri) enzyme, not human | inhibition, % at 20 µM | hit rate 0.69% among 190,000;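 active means primary screen inhibition at 20 µM above a set limit, cut at about 50% in these data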;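 further: plate controls were DMSO with full reaction for no effect and wells lacking NADH for full effect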
#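 System: Bacterial diaphorase enzyme (C. kluyveri) | Incubation: 16-min room-temperature incubation before reading | Benchmarks: No-NADH positive control and DMSO neutral control | Measured by: Resorufin fluorescence 544/590 nm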
# Lmaj promast: Leishmania major promastigote growth inhibition, primary screen; inhibition, % at 10 µM; Leishmania major promastigotes, resazurin fluorescence viability; AID 1063, 2008; hit rate 9% among 200,000; in the data active means inhibition above about 50%;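 further: promastigotes grown with compound for 44 hours at 28 °C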
# Cl transport mod: KCC2 cotransporter modulators, thallium flux, primary screen, cell-based, HEK293 KCC2, FluoZin-2 fluorescence, MLSMR. B-score of Tl+ flux slope (higher = more flux/activation; lower = inhibition) at 10 µM. hit rate 2.2% among 190,000. KCC2 cells, thallium flux FluoZin-2 fluorescence;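 active means thallium flux slope and its plate-corrected score both differing from the plate sample mean at a set confidence after two filtering rounds, in either direction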;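 further: slope of fluorescence scaled to starting intensity during 10 to 20 s after thallium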
# Target sequence (Q9H2X9 whole entry, looked up): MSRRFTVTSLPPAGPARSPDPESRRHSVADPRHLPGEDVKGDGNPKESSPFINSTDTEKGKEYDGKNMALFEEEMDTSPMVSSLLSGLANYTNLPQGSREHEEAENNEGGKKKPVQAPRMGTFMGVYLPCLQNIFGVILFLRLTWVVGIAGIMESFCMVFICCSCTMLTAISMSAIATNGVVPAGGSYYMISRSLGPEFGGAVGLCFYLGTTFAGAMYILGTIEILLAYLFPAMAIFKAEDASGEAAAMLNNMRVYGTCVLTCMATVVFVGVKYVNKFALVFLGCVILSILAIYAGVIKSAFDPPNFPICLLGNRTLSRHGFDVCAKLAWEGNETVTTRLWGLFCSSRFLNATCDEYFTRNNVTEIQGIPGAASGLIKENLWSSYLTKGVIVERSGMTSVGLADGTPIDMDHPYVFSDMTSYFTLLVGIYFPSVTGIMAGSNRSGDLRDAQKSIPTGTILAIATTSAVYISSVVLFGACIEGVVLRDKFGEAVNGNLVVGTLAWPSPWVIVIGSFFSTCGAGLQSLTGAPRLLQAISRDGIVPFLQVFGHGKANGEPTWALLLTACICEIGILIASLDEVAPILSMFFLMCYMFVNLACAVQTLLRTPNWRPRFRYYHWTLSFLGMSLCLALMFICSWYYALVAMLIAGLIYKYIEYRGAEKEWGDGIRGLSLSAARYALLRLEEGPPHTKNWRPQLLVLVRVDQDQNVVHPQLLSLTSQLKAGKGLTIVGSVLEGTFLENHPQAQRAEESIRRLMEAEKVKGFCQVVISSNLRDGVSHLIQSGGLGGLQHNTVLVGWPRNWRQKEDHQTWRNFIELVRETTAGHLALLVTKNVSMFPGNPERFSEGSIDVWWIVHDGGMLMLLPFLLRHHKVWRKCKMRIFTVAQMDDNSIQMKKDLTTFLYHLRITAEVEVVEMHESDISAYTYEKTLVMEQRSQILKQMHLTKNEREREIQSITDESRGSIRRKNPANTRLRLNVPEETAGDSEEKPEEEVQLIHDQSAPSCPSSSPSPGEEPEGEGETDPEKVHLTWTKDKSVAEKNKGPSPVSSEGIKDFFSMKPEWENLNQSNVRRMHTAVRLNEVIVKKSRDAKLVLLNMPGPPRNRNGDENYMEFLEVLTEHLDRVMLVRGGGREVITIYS
# Diaph act CS: compounds boosting diaphorase resazurin reduction – biochemical, uHTS, resorufin fluorescence, counter-screen for diaphorase-coupled primary assays, primary screen. activation factor at 20 µM. AID 1229, 2008. Diaphorase/resazurin coupled assay, 16 min; hits give high values; 1 = vehicle wells, 0 = NADH-free wells. hit rate 0.005% among 190,000;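 active means diaphorase activity raised at least twofold by the compound at 20 µM; inactive means activation factor below 2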
#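 Material: bacterial diaphorase enzyme (C. kluyveri); amount: enzyme 0.07 U/mL final; reagent: NADH substrate 0.114 mM plus resazurin dye 0.1 mM, final; doses: single compound dose of 20 µM, 1% DMSO final; timing: 16 min enzyme reaction, ambient temperature; measured by: fluorescence of resorufin, 544 nm excitation, 590 nm emission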
# ROMK primary: ROMK potassium channel modulators, primary screen, cell-based, thallium flux, MLSMR library | ATP-sensitive inward rectifier potassium channel 1 (Homo sapiens), P48048 | Tet-inducible ROMK, thallium flux fluorescence; actives lie on both sides | B-score at 10 µM | hit rate 2% among 130,000;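 active means signal ratio slope over the read window, or its plate-corrected B-score, at least 3 SD from the plate mean, either direction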;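 further: B-score of the F/F0 ratio slope over 7 to 12 s after thallium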
# The depositor's hits bear a star; x = not tested or not shown.
SMILES,WT yeast gro inh,Diaphorase inh,Lmaj promast,Cl transport mod,Diaph act CS,ROMK primary
COc1ccc(NS(=O)(=O)c2cc(OCC(N)=O)c(C)cc2Cl)cc1,-10.0,4.4,76.0*,0.281,1,0.497
Cc1ccc(C(=O)N/N=C\c2ccc([N+](=O)[O-])s2)cn1,-3.9,7.2,100.4*,1.21,0.9,-0.0233
CCn1c2ccccc2c2nnc(SCCCn3c(=O)[nH]c4ccccc43)nc21,11.1,45.4,18.6,x,0.5,-0.482
COc1cc(CNC(C)(C)CO)cc(Br)c1OCc1ccc(Cl)cc1Cl,93.8*,0.5,99.9*,x,1,-1.42
CCn1cc(CN2CCc3c([nH]c4ccccc34)C2c2ccc(F)c(OC)c2)c(C)n1 (stereo not drawn),17.7,20.1,42.2,-1.55,0.8,-0.202
CCc1ccc2nc(Nc3nc(COC)cc(=O)[nH]3)nc(C)c2c1,-1.9,5.3,11.6,-1.55,0.9,x
Fc1cccc(NC(=S)NCCN2CCOCC2)c1,9.3,9.3,67.3*,0.539,0.9,0.0103
COc1cccc(/C=N\NC(=O)c2cc(OCC(F)(F)F)ccc2OCC(F)(F)F)c1,-5.9,5.4,-5.5,0.0624,0.9,x
CCOC(=O)C(C)/C(C)=N/NC(N)=S (stereo not drawn),13.6,3.1,61.4*,1.74,1,0.017
COc1ccc(C(=O)Nc2ccc(S(=O)(=O)N3CCCCC3)cc2)cc1OC,-5.7,9.0,67.2*,-0.202,0.9,x
CC(=O)Nc1ccc(S(=O)(=O)NNC(=O)c2cc3c4ccccc4n(C)c3s2)cc1,-11.3,18.3,-17.5,x,0.8,0.0543
Cc1cccc2nc(-c3ccco3)c(Nc3ccc4c(c3)OCO4)n12,30.6,71.5*,25.0,-1.22,0.3,-0.764
CC(=O)Nc1ccc(NC(=O)C(C)OC(=O)CNS(=O)(=O)c2cccc(Cl)c2)cc1 (stereo not drawn),-6.6,15.7,82.3*,0.393,0.8,0.86
C=CCN(c1ccc(C(=O)Nc2ccc(C)c(C)c2)cc1)S(C)(=O)=O,-25.1,15.3,54.7*,-0.174,0.8,-0.0651
COc1ccc(OCC(=O)NC(=S)Nc2ccc(N3CCOCC3)c(Cl)c2)cc1,19.4,18.3,-7.4,35.8*,0.8,1.42
COc1ccc(-c2nnc(Nc3nc4c(OC)cccc4s3)o2)c(OC)c1,6.4,29.5,94.3*,84.8*,0.7,7.32*
Cc1cc(/C=C2\SC(=S)NC2=O)c(C)n1-c1ccc(O)cc1,x,x,x,-5.5*,x,-4.4*
CC(Oc1ccccc1)C(=O)Nc1cccc(NC(=O)c2ccco2)c1 (stereo not drawn),x,x,x,0.846,x,x
CCC(C)(C)n1nnnc1C(c1ccc(C)cc1)N1CCC(C)CC1 (stereo not drawn),5.0,1.8,61.7*,-0.177,1,x
COC1CCN(Cc2cn(Cc3ccccc3)nc2-c2cc3ccccc3o2)CC1,23.4,1.7,50.5*,-1.22,1,-2.54
O=C(NC(C(=O)N/N=C/c1ccccc1)c1n[nH]c(=O)c2ccccc12)c1ccccc1 (stereo not drawn),-10.4,19.7,10.4,-0.676,0.8,x
Cc1ccc2[nH]c3c(c2c1)CN(C(=O)CN1CCN(C(=O)c2ccco2)CC1)CC3,x,x,x,0.198,x,x
CCOC(=O)CSc1nc(-c2ccccn2)ncc1OC,21.6,5.2,1.3,x,0.9,0.0884
Cc1ccccc1OCC(O)CN1CCN(CC(O)COc2ccccc2C)CC1 (stereo not drawn),0.0,1.7,62.9*,0.0951,1,-0.186
COc1cccc(NC(=O)c2ccc(S(=O)(=O)N3CCCCC3)cc2)c1,-11.8,19.0,3.8,-1.32,0.8,x
SMILES,WT yeast gro inh,Diaphorase inh,Lmaj promast,Cl transport mod,Diaph act CS,ROMK primary
CNc1ccc(S(=O)(=O)NCC(=O)OCC(=O)Nc2cccc(Cl)c2Cl)cc1[N+](=O)[O-],15.0,20.0,41.5,1.01,0.8,0.75
N=c1c2c(-c3ccccc3)c(-c3ccccc3)n(Cc3ccccc3)c2ncn1CCO,1.6,-23.2,100.5*,0.138,1.2,x
O=C(CN1CCC(n2nnc3cc(C(F)(F)F)ccc32)CC1)N1CCc2ccccc21,1.4,21.5,56.3*,x,0.8,x
O=C(NCc1cccnc1)c1ccc(COc2ccc(Cl)cc2)cc1,28.9,16.2,2.7,-2.17,0.8,-0.256
COc1ccc(C(c2nnnn2C2CCCC2)N2CCC(C)CC2)c(OC)c1 (stereo not drawn),26.2,14.2,99.3*,0.023,0.9,x
CCOC(=O)c1ccc(NC(=S)NNC(=O)C2(C)CC2(Cl)Cl)cc1 (stereo not drawn),-8.9,20.8,-10.4,-1.71,0.8,x
CCOC(=O)c1ccc(NC(=S)N(CCCN2CCN(C)CC2)Cc2cccs2)cc1,3.2,-1.1,39.5,0.00261,1,0.902
CCOc1ccc(CCNC(=O)COC(=O)c2ccc(OC)c(OC)c2OC)cc1OCC,9.9,7.8,65.7*,-0.44,0.9,0.0983
Cc1cc(C)n(C(=O)c2c([N+](=O)[O-])cnn2C)n1,-10.2,6.8,-3.8,-0.162,0.9,-0.0284
Cc1no[n+]([O-])c1COc1ccc(/C=N/n2nnnc2N)cc1,-12.2,15.2,57.5*,-0.186,0.8,x
COCC(C)NCc1cccc([N+](=O)[O-])c1 (stereo not drawn),-21.4,15.2,0.6,x,0.8,x
CC1Sc2n(c3ccccc3[n+]2C)N=C1c1ccccc1 (stereo not drawn),3.1,5.5,98.6*,-0.279,0.9,x
CC(C)(C)[C@@H]1C=C(C(=O)N2CCN(Cc3ccc4c(c3)OCO4)CC2)O[C@H](OCc2ccc(CO)cc2)C1,94.3*,44.1,41.9,0.0939,0.6,x
CC(c1cccnc1)N(C(=O)Nc1ccccc1)C1CCCCC1 (stereo not drawn),9.3,17.5,78.0*,x,0.8,x
O=C(COc1ccccc1)Nc1ccc2[nH]c(=O)[nH]c2c1,-13.9,3.9,89.7*,-0.167,1,-0.341
Cc1ccc(C(=O)Nc2cc(C(F)(F)F)ccc2N2CCCCC2)cc1[N+](=O)[O-],18.4,19.3,6.4,x,0.8,x
CNC(=S)SCCOc1ccccc1C,19.7,6.8,-4.6,-0.0394,0.9,x
Cc1cc2cc(CN(Cc3cccs3)C(=S)NCC3CCCO3)c(=O)[nH]c2cc1C (stereo not drawn),7.8,27.0,96.4*,-0.516,0.7,-2.53
